The subject of assay [1] is Staphylococcus aureus. In words: Antibacterial activity against Staphylococcus aureus ATCC 25923 after 24 hrs by two-fold serial dilution assay. In kind it is functional. The procedure, abridged:
(§1)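 Twofold serial broth dilution following NCCLS guidance, with Chloromycin, Norfloxacin and Fluconazole as positive controls. MIC in μM is the lowest concentration giving complete inhibition of visible bacterial or fungal growth.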

In assay [2] the test system is Candida albicans. In words: Antifungal activity against Candida albicans ATCC 76615 after 24 hrs by two-fold serial dilution assay. In kind it is functional. The essentials:
as §1

For assay [3], the system named is Aspergillus flavus. In words: Antifungal activity against Aspergillus flavus after 24 hrs by two-fold serial dilution assay. It is filed as functional. The procedure, abridged:
as §1

Assay [4] has as its system Shigella dysenteriae. In words: Antibacterial activity against Shigella dysenteriae after 24 hrs by two-fold serial dilution assay. In kind it is functional.
For assay [5], the system named is Escherichia coli. In words: Antibacterial activity against Escherichia coli DH52 after 24 hrs by two-fold serial dilution assay. It is filed as functional. The procedure, abridged:
as §1

Assay [6] deals with Proteus vulgaris. In words: Antibacterial activity against Bacillus proteus ATCC 13315 after 24 hrs by two-fold serial dilution assay. In kind it is functional. The essentials:
as §1

Assay [7] relates to Pichia norvegensis. In words: Antifungal activity against Candida mycoderma after 24 hrs by two-fold serial dilution assay. It is filed as functional. The essentials: as §1
For assay [8], the system named is Staphylococcus aureus. In words: Antibacterial activity against methicillin-resistant Staphylococcus aureus N315 after 24 hrs by two-fold serial dilution assay. It is filed as functional.
The subject of assay [9] is Micrococcus luteus. In words: Antibacterial activity against Micrococcus luteus ATCC 4698 after 24 hrs by two-fold serial dilution assay. In kind it is functional, NCTC 2665. The essentials: as §1
For assay [10], the system named is Saccharomyces cerevisiae. In words: Antifungal activity against Saccharomyces cerevisiae after 24 hrs by two-fold serial dilution assay. It is filed as functional. The procedure, abridged:
as §1

Assay [11] concerns Salmonella typhi. In words: Antibacterial activity against Bacillus typhi after 24 hrs by two-fold serial dilution assay. In kind it is functional, Salmonella enterica subsp. enterica serovar Typhi.
For assay [12], the system named is Pseudomonas aeruginosa. In words: Antibacterial activity against Pseudomonas aeruginosa after 24 hrs by two-fold serial dilution assay. In kind it is functional. The procedure, abridged:
as §1

For assay [13], the system named is Escherichia coli. In words: Antibacterial activity against Escherichia coli JM109 after 24 hrs by two-fold serial dilution assay. In kind it is functional. The procedure, abridged:
as §1

For assay [14], the system named is Cyberlindnera jadinii. In words: Antifungal activity against Candida utilis after 24 hrs by two-fold serial dilution assay. In kind it is functional. The procedure, abridged: as §1
In assay [15] the test system is Bacillus subtilis. In words: Antibacterial activity against Bacillus subtilis after 24 hrs by two-fold serial dilution assay. It is filed as functional. The essentials: as §1
Setting [16] is: Staphylococcus aureus, ATCC 25923, 24 h, read-out: MIC.
Where [17] appears, read: Candida albicans, ATCC 76615, 24 h, read-out: MIC.
The mark [18] stands for this setting: Aspergillus flavus, 24 h, read-out: MIC.
The mark [19] stands for this setting: Shigella dysenteriae, 24 h, read-out: MIC.
[20] abbreviates: Escherichia coli, DH52, 24 h, read-out: MIC.
Where [21] appears, read: Proteus vulgaris, ATCC 13315, 24 h, read-out: MIC.
[22] abbreviates: Pichia norvegensis, 24 h, read-out: MIC.
Setting [23] is: Staphylococcus aureus, N315, 24 h, read-out: MIC.
[24] abbreviates: Micrococcus luteus, NCTC 2665, 24 h, read-out: MIC.
Where [25] appears, read: Saccharomyces cerevisiae, 24 h, read-out: MIC.
Setting [26] is: Salmonella enterica, 24 h, read-out: MIC.
[27] abbreviates: Pseudomonas aeruginosa, 24 h, read-out: MIC.
Where [28] appears, read: Escherichia coli, JM109, 24 h, read-out: MIC.
Where [29] appears, read: Williopsis jadinii, 24 h, read-out: MIC.
[30] abbreviates: Bacillus subtilis, 24 h, read-out: MIC.

Our source for the MIC values is ChEMBL document CHEMBL4049410, “Novel benzimidazolyl tetrahydroprotoberberines: Design, synthesis, antimicrobial evaluation and multi-targeting exploration” (2017).

Values after ≈ are worked out from the molar mass of the structure shown.

For orientation: MIC means the lowest concentration that inhibits growth of the organism. On to `COc1cc(-c2nc3ccccc3n2Cc2ccc(Cl)cc2)c2c(c1O)CN1CCc3cc4c(cc3C1C2)OCO4` (stereo not drawn), for which the MIC in assay [1] turned out to be 9.4 µM (≈ 5.32 µg/mL); in assay [2], 23.6 µM (≈ 13.4 µg/mL); in assay [3], 14.1 µM (≈ 7.98 µg/mL); in assay [4], 18.9 µM (≈ 10.7 µg/mL); in [5] it was 56.5 µM (≈ 32 µg/mL); in assay [6], 11.8 µM (≈ 6.68 µg/mL). Further, the MIC in assay [7] is 14.1 µM (≈ 7.98 µg/mL); in [8], 18.9 µM (≈ 10.7 µg/mL); in assay [9], 28.3 µM (≈ 16 µg/mL); in [10], 14.1 µM (≈ 7.98 µg/mL); in assay [11], 9.4 µM (≈ 5.32 µg/mL); in assay [12] it was 23.6 µM (≈ 13.4 µg/mL). Besides, the MIC is 37.7 µM (≈ 21.3 µg/mL) in assay [13], 11.8 µM (≈ 6.68 µg/mL) in assay [14] and 11.8 µM (≈ 6.68 µg/mL) in assay [15].

With `COc1ccc2cc3[n+](cc2c1OC)CCc1cc2c(cc1-3)OCO2` [BERBERINE], the MIC is 1380 µM in assay [1] (setting [16]); 918 µM in assay [2] (setting [17]); 1150 µM in assay [3] (setting [18]); 1150 µM in assay [4] (setting [19]); 1150 µM in assay [5] (setting [20]); 688 µM in [6] (setting [21]). Also, the MIC in [7] (setting [22]) came to 287 µM; in assay [8] (setting [23]) it was 230 µM; in assay [9] (setting [24]) it was 1380 µM; in assay [10] (setting [25]), 287 µM; in assay [11] (setting [26]), 459 µM; in [12] (setting [27]), 574 µM. Besides, the MIC turned out to be 1380 µM in assay [13] (setting [28]), 574 µM in assay [14] (setting [29]) and 1150 µM in assay [15] (setting [30]).

For `COc1cc(-c2nc3ccccc3n2Cc2cccc(F)c2)c2c(c1O)CN1CCc3cc4c(cc3C1C2)OCO4.Cl` (stereo not drawn), the MIC in [1] was 70.8 µM; in assay [2], 70.8 µM; in [3], 88.5 µM; in assay [5], 141.6 µM; in [6], 88.5 µM; in [7], 70.8 µM. Further, the MIC in [9] was determined as 70.8 µM; in assay [10], 35.4 µM; in assay [12] it was 212.4 µM; in [13] it was 70.8 µM; in [14] it was 106.2 µM; in assay [15], 88.5 µM.

Consider `COc1cc(-c2nc3ccccc3n2Cc2ccccc2F)c2c(c1O)CN1CCc3cc4c(cc3C1C2)OCO4.Cl` (stereo not drawn), for which the MIC in assay [2] was 20.9 µM; in assay [3], 803.8 µM; in [4] it was 50.2 µM; in assay [5], 20.9 µM; in [6] it was 20.9 µM; in [7] it was 10.5 µM. Further, the MIC amounted to 20.9 µM in assay [9]; 83.8 µM in [10]; 6.3 µM in assay [11]; 67 µM in [12]; 20.9 µM in assay [13]; 12.6 µM in assay [14]. The same molecule returned an MIC in [15] of 33.5 µM.

`O=C(N[C@H](CO)[C@H](O)c1ccc([N+](=O)[O-])cc1)C(Cl)Cl` [CHLORAMPHENICOL]: the MIC in [1] (setting [16]) stood at 41.3 µM (≈ 13.3 µg/mL); in assay [4] (setting [19]), 99 µM (≈ 32 µg/mL); in assay [5] (setting [20]) it was 66 µM (≈ 21.3 µg/mL); in assay [6] (setting [21]) it was 99 µM (≈ 32 µg/mL); in [8] (setting [23]), 41.3 µM (≈ 13.3 µg/mL); in assay [9] (setting [24]), 20.7 µM (≈ 6.69 µg/mL). Further, the MIC in assay [11] (setting [26]) came to 82.5 µM (≈ 26.7 µg/mL); in assay [12] (setting [27]), 99 µM (≈ 32 µg/mL); in assay [13] (setting [28]), 82.5 µM (≈ 26.7 µg/mL); in [15] (setting [30]) it was 82.5 µM (≈ 26.7 µg/mL).

With `COc1cc(C=O)c2c(c1O)CN1CCc3cc4c(cc3C1C2)OCO4` (stereo not drawn), the MIC in assay [1] (setting [16]) turned out to be 724 µM (≈ 256 µg/mL); in [2] (setting [17]), 151 µM (≈ 53.3 µg/mL); in assay [3] (setting [18]) it was 151 µM (≈ 53.3 µg/mL); in assay [4] (setting [19]) it was 121 µM (≈ 42.7 µg/mL); in [5] (setting [20]), 242 µM (≈ 85.3 µg/mL); in assay [6] (setting [21]), 483 µM (≈ 171 µg/mL). The MIC is 242 µM (≈ 85.3 µg/mL) in assay [7] (setting [22]); 302 µM (≈ 107 µg/mL) in assay [8] (setting [23]); 302 µM (≈ 107 µg/mL) in assay [9] (setting [24]); 362 µM (≈ 128 µg/mL) in assay [10] (setting [25]); 302 µM (≈ 107 µg/mL) in [11] (setting [26]); 302 µM (≈ 107 µg/mL) in assay [12] (setting [27]). Further, the figures for the MIC in assay [13] (setting [28]), in assay [14] (setting [29]) and in [15] (setting [30]) were 242 µM (≈ 85.3 µg/mL), 302 µM (≈ 107 µg/mL) and 483 µM (≈ 171 µg/mL), respectively.

With `COc1cc(-c2nc3ccccc3n2Cc2ccc(F)cc2)c2c(c1O)CN1CCc3cc4c(cc3C1C2)OCO4.Cl` (stereo not drawn), the MIC in assay [1] worked out at 109.2 µM; in [2] it was 182 µM; in assay [3], 182 µM; in assay [4], 145.6 µM; in assay [5] it was 182 µM; in assay [6], 182 µM. For the same molecule, the MIC in assay [7] is 218.4 µM; in [9] it was 182 µM; in assay [10] it was 36.4 µM; in [12], 182 µM; in assay [13] it was 182 µM; in [14], 182 µM. The MIC in assay [15] turned out to be 182 µM.
